High-throughput results deposited in PubChem by several laboratories.
FID counter: compounds displacing fluorescent DNA intercalator, primary screen, artefact control for HCV NS3 helicase inhibitor project, biochemical, FID fluorescence. DNA fluorescent intercalator displacement. inhibition, % at 7.9 µM. 0.17% of 290,000 active; in the data active = inhibition above about 37%;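 also: 0% = vehicle and 100% = reference compound; higher means more ethidium bromide displaced from hairpin DNA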
CendR NRP1 mod: modulators of CendR peptide binding to NRP-1, primary screen, biochemical, fluorescence polarization, uHTS | Neuropilin-1 (Homo sapiens), O14786 | FAM-RPARPAR peptide binding to NRP-1 | inhibition, % at 25 µM | 0.85% of 360,000 active | AID 602438, 2012;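 active = inhibition or corrected inhibition above about 18%, plus a signal ratio from 0.5 to 1.5, limit read from the data, passing the limit was not always enough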
Target sequence (O14786 whole entry, looked up): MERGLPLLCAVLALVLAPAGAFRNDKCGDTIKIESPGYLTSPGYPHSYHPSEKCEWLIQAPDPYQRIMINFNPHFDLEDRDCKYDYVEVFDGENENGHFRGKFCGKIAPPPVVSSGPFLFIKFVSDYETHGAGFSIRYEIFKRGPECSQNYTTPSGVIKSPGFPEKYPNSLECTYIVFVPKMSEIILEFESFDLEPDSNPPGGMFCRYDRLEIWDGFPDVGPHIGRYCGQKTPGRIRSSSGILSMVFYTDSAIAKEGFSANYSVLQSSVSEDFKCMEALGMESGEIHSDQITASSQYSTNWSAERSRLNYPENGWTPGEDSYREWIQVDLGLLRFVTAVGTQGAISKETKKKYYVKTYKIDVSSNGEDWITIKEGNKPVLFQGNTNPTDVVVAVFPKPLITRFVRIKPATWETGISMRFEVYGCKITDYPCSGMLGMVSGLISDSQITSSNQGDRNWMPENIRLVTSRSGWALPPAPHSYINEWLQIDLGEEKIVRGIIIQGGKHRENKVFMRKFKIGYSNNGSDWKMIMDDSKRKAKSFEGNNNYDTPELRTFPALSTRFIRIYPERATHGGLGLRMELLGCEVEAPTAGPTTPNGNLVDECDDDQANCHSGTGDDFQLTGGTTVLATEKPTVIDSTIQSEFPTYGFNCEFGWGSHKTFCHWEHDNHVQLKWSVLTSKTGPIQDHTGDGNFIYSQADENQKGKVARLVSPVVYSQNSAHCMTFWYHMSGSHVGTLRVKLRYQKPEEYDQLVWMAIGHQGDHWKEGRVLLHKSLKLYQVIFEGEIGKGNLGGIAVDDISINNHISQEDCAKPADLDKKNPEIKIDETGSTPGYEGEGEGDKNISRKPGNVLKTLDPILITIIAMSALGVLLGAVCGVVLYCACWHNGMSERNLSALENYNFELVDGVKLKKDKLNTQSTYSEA
HCV core dimer: inhibitors of HCV core protein dimerization, primary screen, biochemical, TR-FRET, high-throughput. AID 1899, 2009. inhibition, % at 5 µM. TR-FRET GST/Flag-core106 dimerization, 1536-well. 0.33% of 300,000 active;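 active = inhibition above the mean of all tested compounds plus 3 SD, set per screening campaign, cut at about 45% in these data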
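System: GST-tagged and Flag-tagged HCV core protein residues 1-106 / Input: core106 proteins, GST 13.5 nM and Flag 17 nM / Buffer or medium: KF-containing HEPES buffer, pH 7.45, DTT, CHAPS, BSA / Probe or stimulus: Eu-anti-GST and XL665-anti-Flag labelled anti-tag antibodies / Schedule: 4 h, 22.5 °C incubation / Technique: TR-FRET 671 and 617 nm emission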
MEX-5 binding: MEX-5 zinc finger RNA-binding disruptors – biochemical, C. elegans, fluorescence polarization, MLPCN library, primary screen; Zinc finger protein mex-5 (Caenorhabditis elegans), Q9XUB2; MEX-5/FITC-TCR2 RNA binding; hits give low values; activity score (negative = inhibition of binding), % at 10 µM; 0.38% of 300,000 active;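 active = inhibition past about -25% in most replicates, and total fluorescence under double the plate's negative control median, limit read from the data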;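 also: 0% = DMSO and -100% = 5 µM competing unlabeled TCR2 RNA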
Numbers without * were called inactive; nt = no result given. Rows were chosen to be rich in hits. Some 1.5% of all compounds tested hit in one or more screens of this group.

SMILES	FID counter	CendR NRP1 mod	HCV core dimer	MEX-5 binding
COc1cccc(/C=N/N2CCOCC2)c1O	1	8	-6	1
Cc1cc(C(=O)c2ccccc2)cc(C)c1O	nt	-4	nt	nt
Cc1ccccc1OCC1Cc2c(nc(N)c(C#N)c2N)O1 (stereo unspecified)	-5	53*	-2	nt
O=C1C(Cl)=C(N2CCCCC2)C(=O)C(Cl)=C1c1cnc(N2CCCCC2)s1	-15	14	nt	-4
Cc1ccc(/C=N/NC(=O)CSc2nnc(-c3ccc(Cl)cc3)n2-c2ccccc2)o1	-32	43*	3	1
CC1(C)CCC(=O)N2CC[C@H]3C[C@H](OC(=O)Nc4ccc5c(c4)OCO5)C[C@@H]1[C@H]32	-31	20*	7	1
O=C1c2ccccc2CCC12OC2c1ccc([N+](=O)[O-])cc1 (stereo unspecified)	nt	-6	nt	nt
Cc1ccc(C(c2c(C)nn(-c3ccccc3)c2N)c2c(C)nn(-c3ccccc3)c2N)cc1	-40	30*	4	-1
COc1ccc(OCc2n(CC(=O)OC3CC(C)CCC3C(C)C)c3ccccc3[n+]2C)cc1 (stereo unspecified)	40*	3	-7	-2
COC(=O)CCCC1=CC2=C(c3ccccc3)C(=O)C(C)(OC(=O)C3CCCC3)C(=O)C2=CN1CC1CC1 (stereo unspecified)	nt	6	-5	-1
CCOC(=O)c1c(NC(=O)CSc2nnnn2-c2ccccc2)sc2c1CC(C)(C)NC2(C)C	41*	-1	9	-2
CCOC(=O)c1nn(-c2ccccc2C)c2nc(-c3ccc(Cl)cc3)c(C#N)c(=O)n12	-10	-19	56*	0
CCOC(=O)N1CCN(C(=O)C2CCN(S(=O)(=O)c3ccc(Cl)cc3)CC2)CC1	-40	-2	-11	1
CSc1ccccc1C(=O)N1CCN(c2cccc(Cl)c2)CC1	-28	45*	4	1
OCC1OC(c2ccc(O)cc2O)C(O)C1O (stereo unspecified)	nt	29*	nt	nt
Cc1ccc(S(=O)(=O)n2cccc2/C=C/[N+](=O)[O-])cc1	nt	-22	nt	nt
Cc1cc(NC(=O)Nc2cc(Cl)ccc2C)no1	-6	20*	-11	1
O=C(Cn1ccc(NC(=O)OCc2ccccc2)nc1=O)NCCCN1CCCC1=O	nt	9	nt	nt
COc1ccc(C2/C=C\CN(C(=O)C3CCCCC3)CC(=O)N2Cc2ccc(F)cc2)cc1 (stereo unspecified)	nt	34*	5	0
COc1ccc(Sc2ccccc2CN(C)C)cc1OC	3	-2	2	-3
N#CCSc1ccccc1NC(=O)COc1ccc(-c2nnco2)cc1	nt	-32	nt	nt
CC12CCC(=O)C=C1C(F)CC1C2C(O)CC2(C)C1CCC2(O)C(=O)CO (stereo unspecified)	nt	9	nt	nt
O=C(NNS(=O)(=O)c1ccc([N+](=O)[O-])cc1)C(=O)Nc1cccc(C(=O)O)c1	-5	-5	-10	-75*
Cn1c(Cc2ccccc2)nc(=O)c2ccccc21	nt	2	nt	nt
COc1ccccc1CNCC(=O)NCc1ccc(C)cc1	9	-7	1	-3
SMILES	FID counter	CendR NRP1 mod	HCV core dimer	MEX-5 binding
O=C(COC(=O)C1=COCCO1)Nc1ccc(OC(F)F)cc1	-1	27*	-1	0
CC(C)COC(=O)N1CCCCC1c1cc(C(=O)NC(C)C)no1 (stereo unspecified)	nt	9	nt	nt
Cc1ccc([C@H]2N[C@]3(CCCN(Cc4cccn4C)C3=O)[C@H]3C(=O)N(C)C(=O)[C@@H]23)cc1	nt	-10	nt	nt
Cc1cccc2sc(NC(=O)CN3C(=O)NC4(CCCC4)C3=O)nc12	-21	4	-17	0
CCCCC[C@@H](C)N1C[C@H](COCc2ccccc2)Oc2cc(N3CCC[C@H]3CO)ccc2S1(=O)=O	nt	18	nt	nt
CCN1C(=O)[C@@H]2[C@@H](c3ccc(-c4cc(C(C)=O)cs4)cc3)N3CCC[C@@]3(C(=O)OC)[C@@H]2C1=O	nt	24*	nt	nt
Cc1cc(=O)oc2cc(NS(=O)(=O)c3ccc(F)cc3)ccc12	-15	37*	3	-3
C1CCC(n2nnnc2CN2CCCC2)CC1	-3	-14	-3	2
OCC[C@@H]1C[C@@H](O)[C@H](O)[C@]2(OCc3ccccc32)O1	-3	27*	-2	1
